Source: ChEMBL document CHEMBL4196081, “Synthesis and antimycobacterial activity of 1-(β-d-Ribofuranosyl)-4-coumarinyloxymethyl- / -coumarinyl-1,2,3-triazole” (Eur J Med Chem, 2018)
In brackets after ≈: the same amount, converted by molar mass. Activity calls are given as the source filed them. The calls are words filed in the database; no cut-off is given here.

Key:
[1] = system: Mycobacterium tuberculosis; experiment: Antimycobacterial activity against Mycobacterium tuberculosis H37Rv assessed as induction of cell wall disintegration at 0.05 uM after 30 mins by TEM analysis; format: functional, organism-based
[2] = system: Mycobacterium tuberculosis; experiment: Bactericidal activity against Mycobacterium tuberculosis H37Rv after 4 weeks by MABA; format: functional; conditions: 672 h
[3] = Cytotoxicity against human THP1 cells assessed as cell viability at 37.48 ug/ml after 24 hrs by MTT assay relative to control; format: cell-based; conditions: THP-1 cells, read-out: Activity
Method in brief: (§1)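 THP-1 cells (human monocytic line) seeded at 10^4 per well and adhered with phorbol myristate acetate (20 ng/mL). Then given fresh RPMI with 10% foetal calf serum and 2 mM L-glutamine, plus compound by serial double dilution (4.68–150 µg/mL), with DMSO and no-DMSO controls. Incubated 24 or 48 h at 37 °C, 5% CO2. MTT added for 4 h, formazan dissolved in DMSO, A540 read, percentage survival calculated.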

[4] = Cytotoxicity against human THP1 cells assessed as cell viability at 18.72 ug/ml after 24 hrs by MTT assay relative to control; format: cell-based; conditions: THP-1 cells, read-out: Activity; method in brief: as §1
[5] = system: Mycobacterium tuberculosis; experiment: Antimycobacterial activity against MDR Mycobacterium tuberculosis isolate 591 after 15 days by MABA; format: functional; conditions: isolate 591, 360 h
Method in brief: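 MABA in 7H9 medium on MDR clinical isolate 591: filtered single-cell suspension, 1 × 10^6 cells per well with drug dilutions, aerobic 37 °C; 0.02 % resazurin added on day 15, overnight 37 °C. MIC = lowest concentration preventing blue-to-pink change. Triplicate; medium+inoculum and medium-only controls.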

[6] = Cytotoxicity against human THP1 cells assessed as cell viability at 9.36 ug/ml after 24 hrs by MTT assay relative to control; format: cell-based; conditions: THP-1 cells, read-out: Activity; method in brief: as §1
[7] = Cytotoxicity against human THP1 cells assessed as cell viability at 18.72 ug/ml after 48 hrs by MTT assay relative to control; format: cell-based; conditions: THP-1 cells, read-out: Activity; method in brief: as §1
[8] = system: Mycobacterium tuberculosis; experiment: Ratio of MBC to MIC for Mycobacterium tuberculosis H37Rv; format: functional
THP-1 = experiment: Cytotoxicity against human THP1 cells assessed as growth inhibition after 24 to 48 hrs by MTT assay; format: cell-based; method in brief: as §1
[9] = Cytotoxicity against human THP1 cells assessed as cell viability at 37.48 ug/ml after 48 hrs by MTT assay relative to control; format: cell-based; conditions: THP-1 cells, read-out: Activity; method in brief: as §1
[10] = Cytotoxicity against human THP1 cells assessed as cell viability at 9.36 ug/ml after 48 hrs by MTT assay relative to control; format: cell-based; conditions: THP-1 cells, read-out: Activity; method in brief: as §1
[11] = Cytotoxicity against human THP1 cells assessed as cell viability at 75 ug/ml after 48 hrs by MTT assay relative to control; format: cell-based; conditions: THP-1 cells, read-out: Activity; method in brief: as §1
[12] = Cytotoxicity against human THP1 cells assessed as cell viability at 4.68 ug/ml after 24 hrs by MTT assay relative to control; format: cell-based; conditions: THP-1 cells, read-out: Activity; method in brief: as §1
[13] = system: Mycobacterium tuberculosis; experiment: Antimycobacterial activity against Mycobacterium tuberculosis H37Rv after 10 days by MABA; format: functional; conditions: 240 h
Method in brief: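 MABA in 7H9 medium: log-phase culture passed through 8 µm filter, density set by OD600 and McFarland standards, 1 × 10^6 cells per well with drug dilutions; aerobic incubation 37 °C 10 days, then 0.02 % resazurin, overnight 37 °C. MIC = lowest concentration preventing blue-to-pink change. Triplicate; medium+inoculum and medium-only controls.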

[14] = Cytotoxicity against human THP1 cells assessed as cell viability at 75 ug/ml after 24 hrs by MTT assay relative to control; format: cell-based; conditions: THP-1 cells, read-out: Activity; method in brief: as §1
[15] = Cytotoxicity against human THP1 cells assessed as cell viability at 150 ug/ml after 24 hrs by MTT assay relative to control; format: cell-based; conditions: THP-1 cells, read-out: Activity; method in brief: as §1
[16] = Cytotoxicity against human THP1 cells assessed as cell viability at 150 ug/ml after 48 hrs by MTT assay relative to control; format: cell-based; conditions: THP-1 cells, read-out: Activity; method in brief: as §1
[17] = Selectivity index, ratio of IC50 for cytotoxicity against human THP1 cells to MIC for Mycobacterium tuberculosis H37Rv; format: toxicity, cell-based; conditions: THP-1 cells, read-out: Selectivity Index
Method in brief: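 THP-1 cells, 10^4/well, adhered with PMA 20 ng/mL, in RPMI with 10 % FCS and 2 mM L-glutamine; exposed to 4.68–150 µg/mL for 24 and 48 h at 37 °C, 5 % CO2; MTT 4 h, formazan in DMSO, A540. Index = THP-1 IC50 divided by H37Rv MABA MIC.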

[18] = Cytotoxicity against human THP1 cells assessed as cell viability at 4.68 ug/ml after 48 hrs by MTT assay relative to control; format: cell-based; conditions: THP-1 cells, read-out: Activity; method in brief: as §1
[19] = system: Mycobacterium tuberculosis; experiment: Antimycobacterial activity against Mycobacterium tuberculosis H37Rv assessed as induction of cell wall disintegration at 4.15 uM after 30 mins by TEM analysis; format: functional, organism-based
[20] = target: DNA gyrase subunit B (Escherichia coli) (UniProt P0AES6); experiment: Inhibition of Escherichia coli DNA gyrase-B at 0.66 to 100 uM using relaxed pUC19 DNA as substrate after 1 hr by bromophenol blue dye based agarose gel electrophoresis method
Method in brief: (§2)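 E. coli DNA gyrase, 1 unit, with 0.3 µg relaxed pUC19 plasmid in 1X gyrase assay buffer. Compound added as 0.2 µL from 100 µM stock; ciprofloxacin positive control, DMSO solvent control. Incubated 37 °C for 1 h, stopped with 50% glycerol/0.25% bromophenol blue. Run on 1% agarose in 0.5X TBE pH 8.3, 16 h at 30 mA, ethidium bromide stained, UV visualised for supercoiling.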

[21] = system: Mycobacterium tuberculosis; experiment: Ratio of MBC to MIC for MDR Mycobacterium tuberculosis isolate 591; format: functional
[22] = system: Mycobacterium tuberculosis; experiment: Antimycobacterial activity against Mycobacterium tuberculosis H37Rv assessed as cells with vacuole formation at 4.15 uM after 30 mins by TEM analysis; format: functional, organism-based
[23] = system: Mycobacterium tuberculosis; experiment: Bactericidal activity against MDR Mycobacterium tuberculosis isolate 591 after 4 weeks by MABA; format: functional; conditions: isolate 591, 672 h
DNA gyrase subunit B = DNA gyrase subunit B (Escherichia coli, UniProt P0AES6); experiment: Inhibition of Escherichia coli DNA gyrase-B using relaxed pUC19 DNA as substrate after 1 hr by bromophenol blue dye based agarose gel electrophoresis method; method in brief: as §2
[24] = target: T1, Enoyl-[acyl-carrier-protein] reductase [NADH] (Mycobacterium tuberculosis) (UniProt P9WGR1); experiment: Inhibition of Mycobacterium tuberculosis H37Rv InhA expressed in Escherichia coli at 5 to 100 uM preincubated for 30 mins followed by crotonoyl-CoA substrate and NADH addition measured over 15 mins by spectrophotometric method
T1 sequence (whole entry): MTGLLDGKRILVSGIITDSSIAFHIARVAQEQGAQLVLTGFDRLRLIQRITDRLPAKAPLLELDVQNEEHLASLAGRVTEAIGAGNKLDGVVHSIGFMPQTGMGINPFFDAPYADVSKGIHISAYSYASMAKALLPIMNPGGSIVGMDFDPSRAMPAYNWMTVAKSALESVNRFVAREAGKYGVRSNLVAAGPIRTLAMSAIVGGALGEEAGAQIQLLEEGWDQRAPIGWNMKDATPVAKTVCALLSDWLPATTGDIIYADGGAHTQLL
Method in brief: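 Purified recombinant InhA (Rv1484, cloned in E. coli), 2 µg, preincubated 30 min with compound at 5 µM final (DMSO ≤1 % v/v) in 100 mM sodium phosphate pH 7.5; started with 100 µM NADH and 100 µM crotonoyl-CoA; A340 followed 15 min at room temperature. Triplicate.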

[25] = system: Mycobacterium tuberculosis; experiment: Potency index, ratio of isoniazid MIC to compound MIC for antimycobacterial activity against MDR Mycobacterium tuberculosis isolate 591; format: functional
[26] = system: Mycobacterium tuberculosis; experiment: Potency index, ratio of rifampicin MIC to compound MIC for antimycobacterial activity against MDR Mycobacterium tuberculosis isolate 591; format: functional
[27] = system: Mycobacterium tuberculosis; experiment: Potency index, ratio of streptomycin MIC to compound MIC for antimycobacterial activity against MDR Mycobacterium tuberculosis isolate 591; format: functional
[28] = system: Mycobacterium tuberculosis; experiment: Potency index, ratio of ethambutol MIC to compound MIC for antimycobacterial activity against MDR Mycobacterium tuberculosis isolate 591; format: functional

## NNC(=O)c1ccncc1 [ISONIAZID]
[1]
  Activity: Active
[2]
  MBC: 0.3 µM (≈ 0.0411 µg/mL)
[3]
  viability at 24 h, 37.48 ug/ml: 68%
[4]
  viability at 24 h, 18.72 ug/ml: 83%
[5]
  MIC: 2190 µM (≈ 300 µg/mL)
[6]
  viability at 24 h, 9.36 ug/ml: 85%
[7]
  viability at 48 h, 18.72 ug/ml: 67%
[8]
  Ratio: 1.6
THP-1
  IC50: 547 µM
[9]
  viability at 48 h, 37.48 ug/ml: 57%
[10]
  viability at 48 h, 9.36 ug/ml: 74%
[11]
  viability at 48 h, 75 ug/ml: 41%
[12]
  viability at 24 h, 4.68 ug/ml: 90%
[13]
  MIC: 0.2 µM (≈ 0.0274 µg/mL)
[14]
  viability at 24 h, 75 ug/ml: 50%
[15]
  viability at 24 h, 150 ug/ml: 48%
[16]
  viability at 48 h, 150 ug/ml: 40%
[17]
  selectivity ratio: 2740
[18]
  viability at 48 h, 4.68 ug/ml: 84%

## Cc1cc(=O)oc2cc(-c3cn([C@@H]4O[C@H](CO)[C@@H](O)[C@H]4O)nn3)ccc12
[19]
  Activity: Active
[20]
  inhibition: Active
[2]
  MBC: 16.7 µM (≈ 6 µg/mL)
[3]
  viability at 24 h, 37.48 ug/ml: 99%
[4]
  viability at 24 h, 18.72 ug/ml: 99%
[5]
  MIC: 22.2 µM (≈ 7.98 µg/mL)
[21]
  Ratio: 1
[6]
  viability at 24 h, 9.36 ug/ml: 100%
[7]
  viability at 48 h, 18.72 ug/ml: 87%
[8]
  Ratio: 1
[22]
  Activity: Active
[23]
  MBC: 22.2 µM (≈ 7.98 µg/mL)
THP-1
  IC50: > 417 µM
[9]
  viability at 48 h, 37.48 ug/ml: 77%
[10]
  viability at 48 h, 9.36 ug/ml: 90%
[11]
  viability at 48 h, 75 ug/ml: 64%
[12]
  viability at 24 h, 4.68 ug/ml: 100%
[13]
  MIC: 16.6 µM (≈ 5.97 µg/mL)
[14]
  viability at 24 h, 75 ug/ml: 96%
[15]
  viability at 24 h, 150 ug/ml: 84%
[16]
  viability at 48 h, 150 ug/ml: 60%
DNA gyrase subunit B
  IC50: 3.2 µM
[24]
  inhibition: Active
[17]
  selectivity ratio: 25
[18]
  viability at 48 h, 4.68 ug/ml: 96%

## O=c1cc(-c2ccccc2)c2ccc(OCc3cn([C@@H]4O[C@H](CO)[C@@H](O)[C@H]4O)nn3)cc2o1
[2]
  MBC: 17.7 µM (≈ 7.99 µg/mL)
[3]
  viability at 24 h, 37.48 ug/ml: 94%
[4]
  viability at 24 h, 18.72 ug/ml: 100%
[5]
  MIC: 8.9 µM (≈ 4.02 µg/mL)
[6]
  viability at 24 h, 9.36 ug/ml: 100%
[7]
  viability at 48 h, 18.72 ug/ml: 84%
[8]
  Ratio: 4
THP-1
  IC50: > 332 µM
[9]
  viability at 48 h, 37.48 ug/ml: 78%
[10]
  viability at 48 h, 9.36 ug/ml: 93%
[25]
  Ratio: 7 - 420
[11]
  viability at 48 h, 75 ug/ml: 70%
[12]
  viability at 24 h, 4.68 ug/ml: 100%
[13]
  MIC: 4.4 µM (≈ 1.99 µg/mL)
[14]
  viability at 24 h, 75 ug/ml: 88%
[26]
  Ratio: 7 - 420
[15]
  viability at 24 h, 150 ug/ml: 79%
[16]
  viability at 48 h, 150 ug/ml: 62%
[17]
  selectivity ratio: 75.4
[27]
  Ratio: 7 - 420
[18]
  viability at 48 h, 4.68 ug/ml: 95%
[28]
  Ratio: 7 - 420

## O=C(OC[C@H]1O[C@@H](n2cc(COc3ccc4c(-c5ccccc5)cc(=O)oc4c3)nn2)[C@H](OC(=O)c2ccccc2)[C@@H]1OC(=O)c1ccccc1)c1ccccc1
[2]
  MBC: 10.5 µM (≈ 8.02 µg/mL)
[3]
  viability at 24 h, 37.48 ug/ml: 81%
[4]
  viability at 24 h, 18.72 ug/ml: 97%
[5]
  MIC: 5.2 µM (≈ 3.97 µg/mL)
[6]
  viability at 24 h, 9.36 ug/ml: 100%
[7]
  viability at 48 h, 18.72 ug/ml: 84%
[8]
  Ratio: 2
THP-1
  IC50: > 196 µM
[9]
  viability at 48 h, 37.48 ug/ml: 74%
[10]
  viability at 48 h, 9.36 ug/ml: 93%
[25]
  Ratio: 7 - 420
[11]
  viability at 48 h, 75 ug/ml: 70%
[12]
  viability at 24 h, 4.68 ug/ml: 100%
[13]
  MIC: 5.2 µM (≈ 3.97 µg/mL)
[14]
  viability at 24 h, 75 ug/ml: 81%
[26]
  Ratio: 7 - 420
[15]
  viability at 24 h, 150 ug/ml: 66%
[16]
  viability at 48 h, 150 ug/ml: 64%
[17]
  selectivity ratio: 37.6
[27]
  Ratio: 7 - 420
[18]
  viability at 48 h, 4.68 ug/ml: 95%
[28]
  Ratio: 7 - 420
